Reference: ChEMBL document CHEMBL2203081 (Bioorg Med Chem Lett, 2012)
Calls of active or inactive are those of the source. The calls are words filed in the database; no cut-off is given here.

What was measured:
Mus musculus [1] = assay: Inhibition of LRRK2 in mouse assessed as inhibition of Ser910 autophosphorylation in kidney at 100 mg/kg, ip by immunoblot method; format: functional, organism-based; set-up: dose 100 mg/kg
[2] = biological target: Phosphatidylinositol 4-phosphate 5-kinase type-1 alpha (Homo sapiens) (UniProt Q99755); assay: Inhibition of PIP5K1A assessed as residual activity at 10 uM relative to control
[3] = biological target: Serine/threonine-protein kinase 3 (Homo sapiens) (UniProt Q13188); assay: Inhibition of MST2 assessed as residual activity at 1 uM
[4] = biological target: Serine/threonine-protein kinase D2 (Homo sapiens) (UniProt Q9BZL6); assay: Inhibition of PRKD2 assessed as residual activity at 10 uM relative to control
[5] = biological target: T1, Ephrin type-B receptor 2 (Homo sapiens) (UniProt P29323); assay: Inhibition of EPH-B2 assessed as residual activity at 10 uM
T1 sequence (whole entry): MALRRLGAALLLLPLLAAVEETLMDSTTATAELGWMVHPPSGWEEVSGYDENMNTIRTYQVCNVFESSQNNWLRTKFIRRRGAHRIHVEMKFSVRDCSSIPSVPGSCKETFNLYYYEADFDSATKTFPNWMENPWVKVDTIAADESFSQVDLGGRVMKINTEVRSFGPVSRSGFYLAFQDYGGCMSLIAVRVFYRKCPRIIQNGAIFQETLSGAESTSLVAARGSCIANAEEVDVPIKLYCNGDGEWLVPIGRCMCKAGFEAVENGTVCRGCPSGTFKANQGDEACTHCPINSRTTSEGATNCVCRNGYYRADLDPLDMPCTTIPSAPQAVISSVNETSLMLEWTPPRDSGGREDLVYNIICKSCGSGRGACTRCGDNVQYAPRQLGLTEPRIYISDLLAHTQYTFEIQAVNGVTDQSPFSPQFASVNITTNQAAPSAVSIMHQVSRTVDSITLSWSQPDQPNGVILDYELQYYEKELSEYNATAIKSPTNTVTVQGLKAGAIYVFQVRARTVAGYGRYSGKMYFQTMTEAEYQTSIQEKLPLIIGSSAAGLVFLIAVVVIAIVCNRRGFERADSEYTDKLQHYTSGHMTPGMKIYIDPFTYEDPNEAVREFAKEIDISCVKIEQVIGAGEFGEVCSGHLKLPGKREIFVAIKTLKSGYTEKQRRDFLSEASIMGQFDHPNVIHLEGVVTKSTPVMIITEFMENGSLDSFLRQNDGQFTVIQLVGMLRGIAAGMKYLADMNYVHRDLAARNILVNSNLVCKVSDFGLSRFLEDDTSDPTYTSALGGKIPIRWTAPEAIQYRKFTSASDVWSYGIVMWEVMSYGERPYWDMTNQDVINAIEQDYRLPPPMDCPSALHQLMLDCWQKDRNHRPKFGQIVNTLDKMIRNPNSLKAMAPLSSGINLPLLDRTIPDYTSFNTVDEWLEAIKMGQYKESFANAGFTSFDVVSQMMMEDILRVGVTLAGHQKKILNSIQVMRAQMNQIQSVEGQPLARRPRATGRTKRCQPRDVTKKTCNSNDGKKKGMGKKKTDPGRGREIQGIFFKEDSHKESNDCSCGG
Outline: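 Standard radioactivity-based enzymatic kinase assays on a 131-kinase panel run by the Dundee profiling service; residual kinase activity recorded.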

[6] = biological target: Serine/threonine-protein kinase WNK1 (Homo sapiens) (UniProt Q9H4A3); assay: Inhibition of WNK1 assessed as residual activity at 10 uM
[7] = biological target: Tyrosine-protein kinase Tec (Homo sapiens) (UniProt P42680); assay: Inhibition of TEC assessed as residual activity at 10 uM relative to control
[8] = biological target: Serine/threonine-protein kinase PknB (Mycobacterium tuberculosis) (UniProt P9WI81); assay: Inhibition of Mycobacterium tuberculosis PKNB assessed as residual activity at 10 uM relative to control
[9] = biological target: Serine/threonine-protein kinase 32B (Homo sapiens) (UniProt Q9NY57); assay: Inhibition of YANK2 assessed as residual activity at 10 uM relative to control
[10] = biological target: Microtubule-associated serine/threonine-protein kinase 1 (Homo sapiens) (UniProt Q9Y2H9); assay: Inhibition of MAST1 assessed as residual activity at 10 uM relative to control
[11] = biological target: Mitogen-activated protein kinase kinase kinase kinase 3 (Homo sapiens) (UniProt Q8IVH8); assay: Inhibition of MAP4K3 assessed as residual activity at 10 uM relative to control
[12] = biological target: Serine/threonine-protein kinase N2 (Homo sapiens) (UniProt Q16513); assay: Inhibition of PKN2 assessed as residual activity at 10 uM relative to control
[13] = biological target: Tyrosine-protein kinase SYK (Homo sapiens) (UniProt P43405); assay: Inhibition of SYK assessed as residual activity at 10 uM
[14] = biological target: Receptor-type tyrosine-protein kinase FLT3 (Homo sapiens) (UniProt P36888); assay: Inhibition of FLT3 assessed as residual activity at 10 uM relative to control
[15] = biological target: Angiopoietin-1 receptor (Homo sapiens) (UniProt Q02763); assay: Inhibition of TIE2 assessed as residual activity at 10 uM
Mus musculus [16] = assay: Inhibition of LRRK2 in mouse assessed as inhibition of Ser935 autophosphorylation in spleen at 100 mg/kg, ip by immunoblot method; format: functional, organism-based; set-up: dose 100 mg/kg
[17] = biological target: T1, Ephrin type-B receptor 2 (Homo sapiens); assay: Inhibition of EPHB2 assessed as residual activity at 10 uM relative to control
Outline: (§1)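 Competition kinase-binding assay (KINOMEscan) across a non-redundant panel of 329 kinases beyond the radiometric panel; residual binding expressed relative to control.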

[18] = biological target: Platelet-derived growth factor receptor beta (Homo sapiens) (UniProt P09619); assay: Inhibition of PDGFRB assessed as residual activity at 10 uM relative to control
[19] = biological target: Casein kinase I isoform delta (Homo sapiens) (UniProt P48730); assay: Inhibition of CSNK1D assessed as residual activity at 10 uM relative to control; outline: as §1
[20] = biological target: Focal adhesion kinase 1 (Homo sapiens) (UniProt Q05397); assay: Inhibition of FAK assessed as residual activity at 10 uM relative to control
[21] = biological target: MAP kinase-activated protein kinase 5 (Homo sapiens) (UniProt Q8IW41); assay: Inhibition of PRAK assessed as residual activity at 1 uM
[22] = biological target: Serine/threonine-protein kinase 24 (Homo sapiens) (UniProt Q9Y6E0); assay: Inhibition of MST3 assessed as residual activity at 1 uM
[23] = biological target: Ephrin type-A receptor 7 (Homo sapiens) (UniProt Q15375); assay: Inhibition of EPHA7 assessed as residual activity at 10 uM relative to control; outline: as §1
[24] = biological target: Serine/threonine-protein kinase WNK1 (Homo sapiens) (UniProt Q9H4A3); assay: Inhibition of WNK1 assessed as residual activity at 10 uM relative to control

Serine/threonine-protein kinase WNK1 (Homo sapiens), sequence (Q9H4A3 whole entry, looked up): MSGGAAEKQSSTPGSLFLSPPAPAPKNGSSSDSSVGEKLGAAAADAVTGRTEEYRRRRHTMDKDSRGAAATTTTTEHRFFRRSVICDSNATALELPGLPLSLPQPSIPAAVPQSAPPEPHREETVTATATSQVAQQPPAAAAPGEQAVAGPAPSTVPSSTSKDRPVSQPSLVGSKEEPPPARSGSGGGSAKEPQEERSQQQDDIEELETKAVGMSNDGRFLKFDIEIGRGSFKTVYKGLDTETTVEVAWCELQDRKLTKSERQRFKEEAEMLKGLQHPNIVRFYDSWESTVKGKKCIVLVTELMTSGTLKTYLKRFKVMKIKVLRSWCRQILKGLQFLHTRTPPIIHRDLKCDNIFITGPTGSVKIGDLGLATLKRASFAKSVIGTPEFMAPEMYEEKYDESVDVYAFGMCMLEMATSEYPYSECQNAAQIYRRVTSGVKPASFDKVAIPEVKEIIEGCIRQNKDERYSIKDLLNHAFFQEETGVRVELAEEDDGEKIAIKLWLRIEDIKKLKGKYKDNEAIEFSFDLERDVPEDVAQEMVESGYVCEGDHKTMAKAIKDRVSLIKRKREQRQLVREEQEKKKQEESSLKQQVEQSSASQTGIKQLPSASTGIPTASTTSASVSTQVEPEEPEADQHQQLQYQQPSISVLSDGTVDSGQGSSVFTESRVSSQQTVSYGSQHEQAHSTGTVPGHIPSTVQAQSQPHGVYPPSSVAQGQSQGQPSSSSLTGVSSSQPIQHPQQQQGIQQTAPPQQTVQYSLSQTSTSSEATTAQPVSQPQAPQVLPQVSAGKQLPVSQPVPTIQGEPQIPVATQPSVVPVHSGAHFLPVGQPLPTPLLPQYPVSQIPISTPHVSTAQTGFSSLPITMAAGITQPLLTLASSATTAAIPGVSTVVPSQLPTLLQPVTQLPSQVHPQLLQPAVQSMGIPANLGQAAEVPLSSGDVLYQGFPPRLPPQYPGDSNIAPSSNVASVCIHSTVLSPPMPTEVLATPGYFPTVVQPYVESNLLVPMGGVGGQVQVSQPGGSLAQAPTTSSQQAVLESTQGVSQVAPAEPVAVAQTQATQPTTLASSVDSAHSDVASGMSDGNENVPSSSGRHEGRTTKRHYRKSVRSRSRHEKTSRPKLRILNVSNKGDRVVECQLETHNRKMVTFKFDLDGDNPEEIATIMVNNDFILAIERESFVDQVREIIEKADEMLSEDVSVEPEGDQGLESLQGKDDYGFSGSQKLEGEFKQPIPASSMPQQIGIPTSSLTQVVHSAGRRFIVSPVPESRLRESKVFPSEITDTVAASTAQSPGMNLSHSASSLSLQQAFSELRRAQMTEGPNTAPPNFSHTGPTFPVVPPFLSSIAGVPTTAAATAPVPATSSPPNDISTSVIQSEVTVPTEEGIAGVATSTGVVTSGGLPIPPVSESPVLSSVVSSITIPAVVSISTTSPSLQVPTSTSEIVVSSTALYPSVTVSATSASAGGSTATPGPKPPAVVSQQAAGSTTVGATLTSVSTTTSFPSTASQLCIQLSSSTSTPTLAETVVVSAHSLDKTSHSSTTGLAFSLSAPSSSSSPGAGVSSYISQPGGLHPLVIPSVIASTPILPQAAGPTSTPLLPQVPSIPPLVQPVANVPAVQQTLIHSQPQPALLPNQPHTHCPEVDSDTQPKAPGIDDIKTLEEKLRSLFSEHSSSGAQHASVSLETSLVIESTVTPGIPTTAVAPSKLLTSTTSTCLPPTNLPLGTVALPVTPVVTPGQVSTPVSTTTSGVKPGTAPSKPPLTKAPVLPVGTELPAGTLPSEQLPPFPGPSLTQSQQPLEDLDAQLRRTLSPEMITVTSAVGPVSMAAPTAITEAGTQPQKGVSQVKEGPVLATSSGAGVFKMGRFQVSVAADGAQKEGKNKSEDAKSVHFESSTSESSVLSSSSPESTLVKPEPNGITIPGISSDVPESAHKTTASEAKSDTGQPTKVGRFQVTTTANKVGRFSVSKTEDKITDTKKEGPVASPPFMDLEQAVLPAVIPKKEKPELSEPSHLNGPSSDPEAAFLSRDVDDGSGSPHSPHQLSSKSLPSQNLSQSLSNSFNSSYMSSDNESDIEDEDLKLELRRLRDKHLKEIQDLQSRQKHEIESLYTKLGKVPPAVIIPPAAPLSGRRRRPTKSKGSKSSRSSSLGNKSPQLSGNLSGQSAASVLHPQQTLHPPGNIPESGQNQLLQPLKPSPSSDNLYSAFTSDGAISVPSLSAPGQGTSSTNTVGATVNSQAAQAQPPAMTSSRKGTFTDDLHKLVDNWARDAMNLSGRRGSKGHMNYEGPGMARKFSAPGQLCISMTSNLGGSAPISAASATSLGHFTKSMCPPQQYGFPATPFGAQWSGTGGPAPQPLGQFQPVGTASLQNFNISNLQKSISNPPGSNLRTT
Serine/threonine-protein kinase 3 (Homo sapiens), sequence (Q13188 whole entry): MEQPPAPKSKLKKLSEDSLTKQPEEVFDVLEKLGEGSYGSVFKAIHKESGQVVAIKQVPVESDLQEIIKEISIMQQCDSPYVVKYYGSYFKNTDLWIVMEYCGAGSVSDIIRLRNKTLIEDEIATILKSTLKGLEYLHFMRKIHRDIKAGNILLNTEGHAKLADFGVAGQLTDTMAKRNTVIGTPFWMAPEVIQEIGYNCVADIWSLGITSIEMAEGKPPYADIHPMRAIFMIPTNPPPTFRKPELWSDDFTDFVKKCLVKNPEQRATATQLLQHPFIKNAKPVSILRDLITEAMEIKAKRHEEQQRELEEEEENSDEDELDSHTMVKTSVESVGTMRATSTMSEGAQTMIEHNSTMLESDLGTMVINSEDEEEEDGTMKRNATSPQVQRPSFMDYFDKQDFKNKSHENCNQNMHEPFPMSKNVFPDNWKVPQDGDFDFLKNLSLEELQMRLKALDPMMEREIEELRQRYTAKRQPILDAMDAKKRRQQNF
Angiopoietin-1 receptor (Homo sapiens), sequence (Q02763 whole entry): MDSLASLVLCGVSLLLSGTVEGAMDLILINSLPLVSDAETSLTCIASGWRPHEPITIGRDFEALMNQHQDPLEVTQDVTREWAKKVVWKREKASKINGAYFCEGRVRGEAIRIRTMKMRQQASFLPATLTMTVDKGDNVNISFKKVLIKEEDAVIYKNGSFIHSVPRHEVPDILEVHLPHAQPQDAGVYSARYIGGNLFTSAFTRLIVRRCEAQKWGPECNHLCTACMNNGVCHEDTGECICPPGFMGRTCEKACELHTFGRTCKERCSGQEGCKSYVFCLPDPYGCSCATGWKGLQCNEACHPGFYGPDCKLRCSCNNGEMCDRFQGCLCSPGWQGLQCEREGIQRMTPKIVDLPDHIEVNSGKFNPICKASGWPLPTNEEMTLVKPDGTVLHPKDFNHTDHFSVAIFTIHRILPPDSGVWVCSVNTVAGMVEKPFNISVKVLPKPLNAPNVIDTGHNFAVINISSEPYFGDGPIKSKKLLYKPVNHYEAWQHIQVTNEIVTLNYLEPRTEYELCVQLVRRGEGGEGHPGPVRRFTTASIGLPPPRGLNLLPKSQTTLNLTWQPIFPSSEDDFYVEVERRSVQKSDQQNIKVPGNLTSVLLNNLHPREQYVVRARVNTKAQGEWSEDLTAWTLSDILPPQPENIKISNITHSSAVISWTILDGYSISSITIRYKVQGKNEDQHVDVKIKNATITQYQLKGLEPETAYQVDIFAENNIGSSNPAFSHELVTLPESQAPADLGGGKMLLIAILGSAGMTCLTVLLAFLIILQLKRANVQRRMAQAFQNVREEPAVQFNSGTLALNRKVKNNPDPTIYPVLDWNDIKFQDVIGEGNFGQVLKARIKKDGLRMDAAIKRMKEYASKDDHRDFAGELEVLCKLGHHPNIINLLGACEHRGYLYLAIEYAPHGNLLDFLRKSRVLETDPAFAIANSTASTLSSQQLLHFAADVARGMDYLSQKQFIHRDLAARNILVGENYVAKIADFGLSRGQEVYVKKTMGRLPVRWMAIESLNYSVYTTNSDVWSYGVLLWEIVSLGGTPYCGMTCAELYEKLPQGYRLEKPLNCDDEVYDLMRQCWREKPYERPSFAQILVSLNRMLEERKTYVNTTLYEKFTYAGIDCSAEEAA
Serine/threonine-protein kinase N2 (Homo sapiens), sequence (Q16513 whole entry, looked up): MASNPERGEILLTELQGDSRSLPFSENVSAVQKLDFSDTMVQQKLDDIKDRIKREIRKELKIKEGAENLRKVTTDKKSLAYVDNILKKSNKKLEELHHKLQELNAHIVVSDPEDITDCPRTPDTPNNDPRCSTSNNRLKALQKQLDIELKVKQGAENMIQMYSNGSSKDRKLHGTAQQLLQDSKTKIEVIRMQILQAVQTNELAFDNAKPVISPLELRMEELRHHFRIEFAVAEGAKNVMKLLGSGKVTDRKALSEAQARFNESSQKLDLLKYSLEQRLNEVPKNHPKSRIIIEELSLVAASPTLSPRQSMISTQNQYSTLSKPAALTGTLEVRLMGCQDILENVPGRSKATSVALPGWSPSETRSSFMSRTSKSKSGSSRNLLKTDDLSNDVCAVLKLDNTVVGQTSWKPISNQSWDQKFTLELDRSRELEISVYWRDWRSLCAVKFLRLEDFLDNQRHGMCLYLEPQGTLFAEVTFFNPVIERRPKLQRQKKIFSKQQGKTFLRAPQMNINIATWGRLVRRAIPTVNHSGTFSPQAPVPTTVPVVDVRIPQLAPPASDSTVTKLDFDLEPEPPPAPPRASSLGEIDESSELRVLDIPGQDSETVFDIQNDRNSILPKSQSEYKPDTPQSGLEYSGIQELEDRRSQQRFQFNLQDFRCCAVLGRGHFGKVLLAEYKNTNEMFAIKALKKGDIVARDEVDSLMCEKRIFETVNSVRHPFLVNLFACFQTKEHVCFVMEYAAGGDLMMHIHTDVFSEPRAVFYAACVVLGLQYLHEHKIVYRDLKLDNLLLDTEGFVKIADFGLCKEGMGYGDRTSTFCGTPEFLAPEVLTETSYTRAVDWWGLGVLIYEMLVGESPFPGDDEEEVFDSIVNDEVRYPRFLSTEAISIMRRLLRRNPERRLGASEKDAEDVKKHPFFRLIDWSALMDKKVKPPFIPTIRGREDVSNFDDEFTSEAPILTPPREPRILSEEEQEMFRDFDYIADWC

Q: O=C(Nc1cccnc1)c1cc(-c2ccnc(F)c2)ccc1OCc1ccccc1 was tested. Which inhibition (Mus musculus [1]) did it give?
A: Active

Q: What about the Activity [2] of the same compound?
A: 73%

Q: And the Activity [3]?
A: 103%

Q: What about the Activity [4] of the same compound?
A: 74%

Q: And the Activity [5]?
A: 115%

Q: What about the Activity [6] of the same compound?
A: 106%

Q: And the Activity [7]?
A: 53%

Q: What about the Activity [8] of the same compound?
A: 72%

Q: What about the Activity [9] of the same compound?
A: 79%

Q: And the Activity [10]?
A: 35%

Q: What about the Activity [11] of the same compound?
A: 60%

Q: What about the Activity [12] of the same compound?
A: 20%

Q: And the Activity [13]?
A: 125%

Q: What about the Activity [14] of the same compound?
A: 66%

Q: What about the Activity [15] of the same compound?
A: 133%

Q: And the inhibition (Mus musculus [16])?
A: Active

Q: And the Activity [17]?
A: 71%

Q: And the Activity [18]?
A: 52%

Q: What about the Activity [19] of the same compound?
A: 19%

Q: And the Activity [20]?
A: 63%

Q: What about the Activity [21] of the same compound?
A: 109%

Q: And the Activity [22]?
A: 101%

Q: And the Activity [23]?
A: 60%

Q: What about the Activity [24] of the same compound?
A: 61%
